# Source: ChEMBL document CHEMBL4152356, “Amphipathic sulfonamidobenzamides mimicking small antimicrobial marine natural products; investigation of antibacterial and anti-biofilm activity against antibiotic resistant clinical isolates” (Bioorg Med Chem, 2018)
# Legend:
# MRC5 = assay: Cytotoxicity against human MRC5 cells after 72 hrs by MTS assay; type: cell-based; conditions: MRC5, 72 h
# Method in brief: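 MRC-5 lung fibroblasts in DMEM with 10% FBS, 37 °C, 5% CO2; seeded at 4000 cells/well, adhered 24 h, medium replaced. Two-fold dilutions up to 100 µg/ml for 72 h, then MTS for 1 h and absorbance at 485 nm. Controls were 1% DMSO (negative) and 0.5% Triton X-100 (positive). EC50 is the concentration giving 50% inhibition of survival.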
# Escherichia coli [1] = assay: Antibacterial activity against Escherichia coli ATCC 25922 after 48 hrs by microdilution method; type: functional; conditions: ATCC 25922, 48 h
# Method in brief: (§1)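 Broth microdilution (CLSI M07-A9, modified) in Mueller-Hinton broth; inoculum about 2.5-3 × 10^4 cells/ml mixed 1:1 with serial compound dilutions. Stock solutions in up to 100% DMSO, final DMSO ≤1%. Incubated 35 °C for 48 h.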
# Pseudomonas aeruginosa [2] = assay: Antibacterial activity against Pseudomonas aeruginosa PAO1 DSM 19880 ATCC 15692 after 48 hrs by microdilution method; type: functional; conditions: PAO1 DSM 19880 ATCC 15692, 48 h; method in brief: as §1
# [3] = Selectivity index, ratio of EC50 for human RBC to MIC for methicillin resistant Staphylococcus epidermidis RP62A ATCC 35984/CCUG 31568; type: toxicity; conditions: human red blood cells (RBC), read-out: Selectivity Index
# Method in brief: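 SI = hemolytic EC50 / MRSE MIC. Hemolysis: washed human RBCs (heparinized blood, healthy adult donor) at 10% in PBS pH 7.4, mixed 9:1 with serial compound dilutions, 37 °C for 1 h. 0.05% Triton X-100 set 100% lysis, 0.5% DMSO set baseline. MIC from MHB microdilution, 35 °C, […].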
# [4] = test system: Staphylococcus epidermidis; assay: Antibacterial activity against methicillin resistant Staphylococcus epidermidis RP62A ATCC 35984/CCUG 31568 after 48 hrs by microdilution method; type: functional; conditions: RP62A ATCC 35984/CCUG 31568, 48 h
# Method in brief: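 Broth microdilution (modified CLSI M07-A9) against the MRSE reference strain. Inoculum of about 2.5-3 × 10^4 cells/ml in Mueller-Hinton broth mixed 1:1 with serial compound dilutions; final DMSO ≤1%. Incubated 35 °C, 48 h.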
# Erythrocyte = assay: Hemolytic activity against human RBC measured after 1 hr; type: cell-based
# Method in brief: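 Washed human RBCs from a healthy donor (heparinized) at 10% in PBS pH 7.4, mixed 9:1 with serial compound dilutions, 37 °C for 1 h. Baseline set by 0.5% DMSO in 50% PBS, 100% lysis by 0.05% Triton X-100. EC50 is the concentration giving 50% lysis.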
# [5] = test system: Corynebacterium glutamicum; assay: Antibacterial activity against Corynebacterium glutamicum ATCC 13032 after 48 hrs by microdilution method; type: functional; conditions: ATCC 13032, 48 h; method in brief: as §1
# Staphylococcus aureus [6] = assay: Antibacterial activity against Staphylococcus aureus ATCC 9144 after 48 hrs by microdilution method; type: functional; conditions: ATCC 9144, 48 h; method in brief: as §1
# Bacillus subtilis = assay: Antibacterial activity against Bacillus subtilis 168 ATCC 23857 after 48 hrs by microdilution method; type: functional; conditions: subsp. subtilis str. 168 ATCC 23857, 48 h; method in brief: as §1
# Pseudomonas aeruginosa [7] = assay: Antibacterial activity against Pseudomonas aeruginosa clinical isolates after 24 hrs by microdilution method; type: functional
# Method in brief: (§2)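 Clinical isolate screen by broth microdilution with about 1-1.2 × 10^6 cells/ml and 24 h incubation. MIC is the lowest concentration with no growth. For isolate collections, MIC90 is the MIC inhibiting ≥90% of isolates. Multidrug resistance was defined as resistance to at least […] antimicrobial class.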
# Staphylococcus aureus [8] = assay: Antibacterial activity against Staphylococcus aureus clinical isolates after 24 hrs by microdilution method; type: functional; method in brief: as §2
# Klebsiella pneumoniae = assay: Antibacterial activity against Klebsiella pneumoniae clinical isolates after 24 hrs by microdilution method; type: functional; method in brief: as §2
# Enterococcus sp. = assay: Antibacterial activity against Enterococcus sp. clinical isolates after 24 hrs by microdilution method; type: functional; method in brief: as §2
# Escherichia coli [9] = assay: Antibacterial activity against Escherichia coli clinical isolates after 24 hrs by microdilution method; type: functional; method in brief: as §2
Structure (SMILES),EC50 (MRC5),MIC (Escherichia coli [1]),MIC (Pseudomonas aeruginosa [2]),selectivity ratio [3],MIC [4],EC50 (Erythrocyte),MIC [5],MIC (Staphylococcus aureus [6]),MIC (Bacillus subtilis),MIC (Pseudomonas aeruginosa [7]),MIC (Staphylococcus aureus [8]),MIC (Klebsiella pneumoniae),MIC (Enterococcus sp.),MIC (Escherichia coli [9])
CC(C)(C)c1cc(C(=O)Nc2ccccc2C(=O)NCCNC(=N)N)cc(C(C)(C)C)c1.Cl,22 µg/mL,–,–,–,–,–,–,–,–,–,–,–,–,–
Cc1cc(C)cc(S(=O)(=O)Nc2ccc(C(=O)NCCNC(=N)N)cc2)c1.Cl,> 100 µg/mL,> 128 µg/mL,> 128 µg/mL,> 2,64 µg/mL,> 128 µg/mL,64 µg/mL,128 µg/mL,64 µg/mL,–,–,–,–,–
CC(C)(C)c1cc(C(C)(C)C)cc(S(=O)(=O)Nc2ccc(C(=O)NCCN)cc2)c1.Cl,25 µg/mL,64 µg/mL,64 µg/mL,2,32 µg/mL,63 µg/mL,8 µg/mL,32 µg/mL,16 µg/mL,–,–,–,–,–
CC(C)(C)c1cc(C(C)(C)C)cc(S(=O)(=O)Nc2cccc(C(=O)NCCN)c2)c1.Cl,16 µg/mL,32 µg/mL,64 µg/mL,7,8 µg/mL,58 µg/mL,8 µg/mL,16 µg/mL,8 µg/mL,–,–,–,–,–
CC(C)(C)c1cc(C(C)(C)C)cc(S(=O)(=O)Nc2ccccc2C(=O)NCCN)c1.Cl,10 µg/mL,64 µg/mL,128 µg/mL,2,32 µg/mL,56 µg/mL,16 µg/mL,32 µg/mL,32 µg/mL,128 µg/mL,32 µg/mL,128 µg/mL,32 µg/mL,128 µg/mL
CN(c1ccc(C(=O)NCCN)cc1)S(=O)(=O)c1cc(C(C)(C)C)cc(C(C)(C)C)c1.Cl,5 µg/mL,16 µg/mL,32 µg/mL,3,16 µg/mL,53 µg/mL,16 µg/mL,16 µg/mL,8 µg/mL,–,–,–,–,–
CC(C)(C)c1cc(C(C)(C)C)cc(S(=O)(=O)Nc2ccccc2C(=O)NCCNC(=N)N)c1.Cl,42 µg/mL,32 µg/mL,64 µg/mL,10,8 µg/mL,77 µg/mL,4 µg/mL,4 µg/mL,8 µg/mL,32 µg/mL,8 µg/mL,128 µg/mL,32 µg/mL,64 µg/mL
CC(C)(C)c1cc(C(C)(C)C)cc(S(=O)(=O)N2CCC[C@H]2C(=O)NCCNC(=N)N)c1.Cl,> 100 µg/mL,> 128 µg/mL,128 µg/mL,> 4,32 µg/mL,> 128 µg/mL,8 µg/mL,64 µg/mL,32 µg/mL,–,–,–,–,–
CN(c1cccc(C(=O)NCCN)c1)S(=O)(=O)c1cc(C(C)(C)C)cc(C(C)(C)C)c1.Cl,10 µg/mL,16 µg/mL,32 µg/mL,2,16 µg/mL,26 µg/mL,8 µg/mL,16 µg/mL,8 µg/mL,–,–,–,–,–
CC(C)(C)c1cc(C(C)(C)C)cc(S(=O)(=O)Nc2ccc(CC(=O)NCCN)cc2)c1.Cl,20 µg/mL,64 µg/mL,64 µg/mL,5,16 µg/mL,73 µg/mL,16 µg/mL,32 µg/mL,16 µg/mL,–,–,–,–,–
CC(C)(C)c1cc(C(C)(C)C)cc(S(=O)(=O)NCc2ccc(C(=O)NCCN)cc2)c1.Cl,20 µg/mL,32 µg/mL,32 µg/mL,6,16 µg/mL,92 µg/mL,8 µg/mL,32 µg/mL,8 µg/mL,–,–,–,–,–
CN(c1ccc(C(=O)NCCCN)cc1)S(=O)(=O)c1cc(C(C)(C)C)cc(C(C)(C)C)c1.Cl,9 µg/mL,16 µg/mL,32 µg/mL,2,16 µg/mL,28 µg/mL,8 µg/mL,16 µg/mL,8 µg/mL,–,–,–,–,–
